The values that follow come from ChEMBL document CHEMBL1159310, “Indole and beta-carboline alkaloids from Geissospermum sericeum” (J Nat Prod, 2002).

Where only a bound is given, the exact number is not on record here.

Test [1] deals with Plasmodium falciparum. As to the kind of experiment: Antiplasmodial activity against chloroquine-resistant Plasmodium falciparum K1. The class given is functional, organism-based.
Test [2] relates to Plasmodium falciparum. As to the kind of experiment: Antiplasmodial activity against chloroquine-sensitive Plasmodium falciparum T9-96. The class given is functional, organism-based.
For test [3], the system named is KB. Description: Cytotoxicity against human KB cells after 48 hrs by MTT assay. It is filed as cell-based. The essentials:
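Human KB cells (0.5 × 10^6 viable cells/mL in RPMI 1640 with 20% FCS) added to compound diluted in RPMI 1640 from […] DMSO stocks; 48 h at 37 °C. MTT (5 mg/mL) added for 15 min, supernatant discarded, cells solubilised in DMSO plus Sørensen's glycine buffer pH 10.5; OD read at 570 nm; IC50 by curve fitting.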

Test [4] has as its system Plasmodium falciparum. As to the kind of experiment: Selectivity for Plasmodium falciparum K1 to Plasmodium falciparum T9-96 as IC50 ratio. It is filed as functional.

`CC[C@@H]1CN2CC[C@@]34C(=Nc5ccccc53)[C@@H](CO)[C@H]1C[C@H]24`: the results for the IC50 in test [1], in test [2] and in test [3] were 27.3 µM, 35.4 µM and > 40 µM, respectively.

Take `CC[C@@H]1C[N+]2([O-])CC[C@]34c5ccccc5N[C@H]3[C@@H](CO)[C@H]1C[C@@H]42` (some centres undefined): the IC50 in test [1], in test [2] and in test [3] was > 40 µM each time.

As to `CCN(CC)CCCC(C)Nc1ccnc2cc(Cl)ccc12` (centres undefined) [CHLOROQUINE], inhibition in test [3] was half-maximal at 20.4 µM (IC50). In other words, the double-digit micromolar range.

For `CCc1ccc2c3[nH]c4ccccc4c3cc[n+]2c1.[Cl-]` [FLAVOPEREIRINE], the IC50 came out at 11.5 µM in test [1], 1.83 µM in test [2] and 10.7 µM in test [3]. The “Ratio IC50” value in test [4] is given as 6.3.

`CC[C@@H]1CN2CC[C@]34c5ccccc5N[C@H]3[C@@H](CO)[C@H]1C[C@H]24` [GEISSOSCHIZOLINE]: the IC50 in test [1], in test [2] and in test [3] was > 40 µM in each case.
